{"data": "Measurements collected from several papers", "cell line": "HCT-116", "observed": "cell growth or viability", "note": "Lines come from different studies, so protocols differ."}
{"SMILES": "CNC(=O)c1cc(Oc2ccc(NC(=O)Nc3ccc(Cl)c(C(F)(F)F)c3)cc2)ccn1", "assay": "MTT", "conditions": "72 h", "IC50": "2.25 µM"}
{"SMILES": "CC1(C)CC[C@]2(C)CC[C@]3(C)C(=CC[C@@H]4[C@@]5(C)CC[C@H](O)C(C)(C)[C@@H]5CC[C@]43C)[C@@H]2C1", "assay": "WST-1", "conditions": "48 h", "IC50": "91.3 µM"}
{"SMILES": "COc1cc([C@@H]2c3cc4c(cc3[C@@H](O[C@@H]3O[C@@H]5CO[C@@H](C)O[C@H]5[C@H](O)[C@H]3O)[C@H]3COC(=O)[C@H]23)OCO4)cc(OC)c1O", "assay": "MTS", "conditions": "48 h", "IC50": "23.3 µM"}
{"SMILES": "O=C(/N=c1\\scc(-c2ccccc2)n1C1CCCCC1)c1ccc2ccccc2c1", "conditions": "48 h", "IC50": "19.2 µM"}
{"SMILES": "COc1cc(CNC(=O)CCCC/C=C/C(C)C)ccc1OCc1cn(-c2ccc(C(F)(F)F)cc2)nn1", "assay": "SRB", "IC50": "8.9 µM"}
{"SMILES": "Cc1cc(C)n(-c2nc(Nc3ccc(Br)cc3)nc(N3CCOCC3)n2)n1", "assay": "MTT", "conditions": "72 h", "IC50": "0.5 µM"}
{"SMILES": "O=c1ccc2ccc(O)c(CO)c2o1", "assay": "MTT", "conditions": "36 h", "IC50": "> 20 µM"}
{"SMILES": "Cc1c(OCC(F)(F)F)ccnc1COc1ccc(NC(=O)Nc2ccc(Cl)c(C(F)(F)F)c2)cc1", "assay": "MTT", "conditions": "72 h", "IC50": "5.6 µM"}
{"SMILES": "CC(=O)Oc1ccc2c(CSC(C)=O)cc(=O)oc2c1", "assay": "MTT", "conditions": "36 h", "IC50": "> 20 µM"}
{"SMILES": "CC1=C(O)C(=O)C=C2C1=CC=C1[C@@]2(C)CC[C@@]2(C)[C@@H]3C[C@](C)(C(=O)OCCCBr)CC[C@]3(C)CC[C@]12C", "assay": "MTT", "conditions": "48 h", "IC50": "0.52 µM"}
{"SMILES": "c1ccc2cc(-c3nnc(NC4CCCCC4)[nH]3)ccc2c1", "conditions": "48 h", "IC50": "2.53 µM"}
{"SMILES": "CSc1nc(/N=C/c2ccc(O)cc2)n(-c2ccc(C(=O)O)cc2)n1", "assay": "MTT", "IC50": "68.1 µM"}
{"SMILES": "O=c1cc(CCl)c2cc(O)ccc2o1", "assay": "MTT", "conditions": "36 h", "IC50": "> 20 µM"}
{"SMILES": "NC(=O)NOCCCC[P+](c1ccccc1)(c1ccccc1)c1ccccc1", "assay": "imaging", "IC50": "> 600 µM"}
{"SMILES": "CC[C@H](C)C(=O)O[C@H]1CCC=C2C=C[C@H](C)[C@H](CC[C@@H]3C[C@@H](O)CC(=O)O3)[C@H]21", "assay": "SRB", "conditions": "72 h", "IC50": "4.57 µg/mL"}
{"SMILES": "COCCCOc1ccnc(COc2ccc(NC(=O)Nc3ccc(Cl)c(C(F)(F)F)c3)cc2)c1C", "assay": "MTT", "conditions": "72 h", "IC50": "10.1 µM"}
{"SMILES": "Cn1c(-c2nnc(NC(=O)c3cc4c([nH]c5ccccc54)c(-c4ccccc4)n3)s2)cc2ccccc21", "assay": "MTT", "conditions": "72 h", "IC50": "10.3 µM"}
{"SMILES": "CC1=C(O)C(=O)C=C2C1=CC=C1[C@@]2(C)CC[C@@]2(C)[C@@H]3C[C@](C)(C(=O)OCCCCCCCO)CC[C@]3(C)CC[C@]12C", "assay": "MTT", "conditions": "48 h", "IC50": "0.93 µM"}
{"SMILES": "COc1cc([C@@H]2c3cc4c(cc3[C@@H](O[C@@H]3O[C@@H]5CO[C@@H](C)O[C@H]5[C@H](O)[C@H]3O)[C@H]3COC(=O)[C@H]23)OCO4)cc(OC)c1O", "assay": "MTS", "conditions": "72 h", "IC50": "18.3 µM"}
{"SMILES": "CC(C)n1c(/C=C/C(O)CC(O)CC(=O)O)c(-c2ccc(F)cc2)c2ccccc21 (centres unmarked)", "assay": "SRB", "conditions": "72 h", "IC50": "7.06 µg/mL"}
{"SMILES": "COc1c(C)cnc(COc2ccc(NC(=O)Nc3ccc(Cl)cc3)cc2)c1C", "assay": "MTT", "conditions": "72 h", "IC50": "19.3 µM"}
{"SMILES": "CCn1c(-c2nnc(NC(=O)c3cc4c([nH]c5ccccc54)c(-c4cc(OC)c(OC)c(OC)c4)n3)s2)cc2ccccc21", "assay": "MTT", "conditions": "72 h", "IC50": "18.7 µM"}
{"SMILES": "Cc1c(OCC(F)(F)F)ccnc1COc1ccc(NC(=O)Nc2ccc(F)cc2)cc1", "assay": "MTT", "conditions": "72 h", "IC50": "6.35 µM"}
{"SMILES": "COc1cccc2c1C(=O)c1c(O)c3c(c(O)c1C2=O)C[C@@](O)(C(=O)CO)C[C@@H]3O[C@H]1C[C@H](N)[C@H](O)[C@H](C)O1", "assay": "MTT", "IC50": "64 µM"}
{"SMILES": "COC(=O)c1cc2ccc(O)cc2oc1=O", "assay": "MTT", "conditions": "36 h", "IC50": "> 20 µM"}
{"SMILES": "CSc1nc(/N=C/c2cc([N+](=O)[O-])ccc2O)n(-c2ccc(C(=O)O)cc2)n1", "assay": "MTT", "IC50": "60.3 µM"}
{"SMILES": "Cc1c(O)ccc2ccc(=O)oc12", "assay": "MTT", "conditions": "36 h", "IC50": "> 20 µM"}
{"SMILES": "O=C(NC(=S)N1CCCC1)c1ccc2ccccc2c1", "conditions": "48 h", "IC50": "6.22 µM"}
{"SMILES": "COc1ccc(NC(=O)Nc2ccc(OCc3ncc(C)c(OC)c3C)cc2)cc1", "assay": "MTT", "conditions": "72 h", "IC50": "> 100 µM"}
{"SMILES": "CSc1nc(N)n(-c2ccc(C(=O)O)cc2)n1", "assay": "MTT", "IC50": "61 µM"}
{"SMILES": "O=C(NC(=S)NC1CCCCC1)c1ccc2ccccc2c1", "conditions": "48 h", "IC50": "4.62 µM"}
{"SMILES": "CC1=C(O)C(=O)C=C2C1=CC=C1[C@@]2(C)CC[C@@]2(C)[C@@H]3C[C@](C)(C(=O)OCCCCCCCCO)CC[C@]3(C)CC[C@]12C", "assay": "MTT", "conditions": "48 h", "IC50": "0.58 µM"}
{"SMILES": "O=Cc1ccc(CO)o1", "assay": "WST-1", "conditions": "48 h", "IC50": "83.1 µM"}
{"SMILES": "C=CC(=O)N1CCC[C@@H](n2nc(-c3ccc(Oc4ccccc4)cc3)c3c(N)ncnc32)C1", "IC50": "> 10 µM"}
{"SMILES": "COc1cccc2c3c(c[n+](C)c12)sc1cccc(F)c13", "assay": "MTT", "conditions": "72 h", "IC50": "6.8 µM"}
{"SMILES": "COc1cccc2c1C(=O)c1c(O)c3c(c(O)c1C2=O)C[C@@](O)(C(=O)CO)C[C@@H]3O[C@H]1C[C@H](N)[C@H](O)[C@H](C)O1", "conditions": "48 h", "IC50": "1.02 µM"}
{"SMILES": "CC1=C(O)C(=O)C=C2C1=CC=C1[C@@]2(C)CC[C@@]2(C)[C@@H]3C[C@](C)(C(=O)OCCCCCO)CC[C@]3(C)CC[C@]12C", "assay": "MTT", "conditions": "48 h", "IC50": "0.48 µM"}
{"SMILES": "COc1ccc(-c2nc(C(=O)Nc3nnc(-c4cc5ccccc5n4C)s3)cc3c2[nH]c2ccccc23)cc1", "assay": "MTT", "conditions": "72 h", "IC50": "8.07 µM"}
{"SMILES": "CC(=O)O[C@H]1C(=O)[C@@]2(C)[C@H]([C@H](OC(=O)c3ccccc3)[C@]3(O)C[C@H](OC(=O)[C@H](O)[C@@H](NC(=O)c4ccccc4)c4ccccc4)C(C)=C1C3(C)C)[C@]1(OC(C)=O)CO[C@@H]1C[C@@H]2O", "assay": "fluorescence", "conditions": "72 h", "IC50": "0.0019 µM"}
{"SMILES": "NC(=O)NOCCCCCCCCCCCC[P+](c1ccccc1)(c1ccccc1)c1ccccc1", "assay": "imaging", "IC50": "1.8 µM"}
{"SMILES": "COc1ccnc(COc2ccc(NC(=O)Nc3ccc(F)cc3)cc2)c1OC", "assay": "MTT", "conditions": "72 h", "IC50": "22.3 µM"}
{"SMILES": "CC(C)C[C@H](NC(=O)[C@H](Cc1ccccc1)NC(=O)c1cnccn1)B(O)O", "assay": "ATP luminescence", "IC50": "0.0097 µM"}
{"SMILES": "COc1ccnc(COc2ccc(NC(=O)Nc3cc(F)cc(F)c3)cc2)c1OC", "assay": "MTT", "conditions": "72 h", "IC50": "25.7 µM"}
{"SMILES": "O=c1c(O)c(-c2ccc(O)cc2)oc2cc(O)cc(O)c12", "assay": "WST-1", "conditions": "48 h", "IC50": "44.7 µM"}
{"SMILES": "O=C(NC(=S)Nc1ccccc1)c1ccc2ccccc2c1", "conditions": "48 h", "IC50": "5.77 µM"}
{"SMILES": "Nc1nc(Oc2ccccc2)nn1-c1ccc(C(=O)O)cc1", "assay": "MTT", "IC50": "61.2 µM"}
{"SMILES": "O=C(Nc1nnc(-c2cc3ccccc3[nH]2)s1)c1cc2c([nH]c3ccccc32)c(-c2ccc(Cl)cc2)n1", "assay": "MTT", "conditions": "72 h", "IC50": "5.98 µM"}
